Measurements: ChEMBL document CHEMBL5104191, “Identification of Novel 2,4,5-Trisubstituted Pyrimidines as Potent Dual Inhibitors of Plasmodial PfGSK3/PfPK6 with Activity against Blood Stage Parasites In Vitro” (J Med Chem, 2022)
Each block holds one molecule with its values, some of them ahead of it.

Key:
[1] = Kinetic solubility of the compound in PBS buffer at pH 7.4; type: physicochemical
[2] = Inhibition of Plasmodium falciparum PK6 measured after 2 hrs by luciferin-based luminescence assay
Plasmodium falciparum [3] = assay: Antiplasmodial activity against Plasmodium falciparum 3D7 infected in human erythrocytes assessed as reduction in parasite growth incubated for 72 hrs by SYBR green I fluorescence based assay; type: functional, organism-based; settings: 3D7, 72 h
Outline: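 P. falciparum 3D7 synchronized by sorbitol at ring stage, set to 2% parasitemia and 2% hematocrit. Compounds dosed at 0–5 μM as 2-fold dilutions in triplicate. Controls were quinacrine 500 nM and 0.5% DMSO. Incubation 72 h at 37 °C in 3% O2/5% CO2/92% N2, then SYBR Green I lysis for 24 h in the dark. Fluorescence ex 485/em 535; normalized to controls; EC50 from dose–response fit.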

HepG2 = assay: Cytotoxicity against human HepG2 cells assessed as reduction in cell viability at 2 uM measured after 48 hrs by cell titre glo luminescence assay; type: toxicity, cell-based; settings: hepg2, 48 h
Outline: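 HepG2 cells in DMEM with 10% FBS, seeded at 4000 cells/well and incubated overnight at 37 °C, 5% CO2. Compound added in quadruplicate with constant DMSO, then 48 h incubation. Viability by CellTiter-Glo luminescence, reported as % viable cells; average of two experiments in quadruplicate.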

Plasmodium falciparum [4] = assay: Inhibition of Plasmodium falciparum PK6 at 1 uM measured after 2 hrs by luciferin-based luminescence assay relative to control; values are per cent of control
[5] = molecular target: T1, Glycogen synthase kinase 3 (Plasmodium falciparum (isolate 3D7)) (UniProt O77344); assay: Inhibition of Plasmodium falciparum GSK3 at 1 uM measured after 2 hrs by luciferin-based luminescence assay relative to control; values are per cent of control
T1 sequence (whole entry): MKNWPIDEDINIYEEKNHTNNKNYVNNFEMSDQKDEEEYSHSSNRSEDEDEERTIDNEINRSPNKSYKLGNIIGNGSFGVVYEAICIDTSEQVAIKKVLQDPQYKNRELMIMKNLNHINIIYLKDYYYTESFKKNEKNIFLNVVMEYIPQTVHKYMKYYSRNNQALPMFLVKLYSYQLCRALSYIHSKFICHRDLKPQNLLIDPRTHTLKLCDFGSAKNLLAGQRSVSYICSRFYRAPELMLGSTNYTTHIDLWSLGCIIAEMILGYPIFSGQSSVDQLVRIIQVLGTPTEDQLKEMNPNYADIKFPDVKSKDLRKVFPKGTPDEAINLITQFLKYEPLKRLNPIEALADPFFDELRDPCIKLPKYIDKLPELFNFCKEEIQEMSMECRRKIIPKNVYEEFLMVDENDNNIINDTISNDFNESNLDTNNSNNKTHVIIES

[6] = Inhibition of Plasmodium falciparum PKG incubated for 30 mins […]
Plasmodium falciparum [7] = assay: Antiplasmodial activity against blood stage plasmodium falciparum assessed as inhibition of parasite growth; type: functional, organism-based

- Kinetic_solubility [1]: 19.4 µg/mL
- IC50 [2]: 460 nM
Structure (SMILES): O=C(c1ccc(Nc2nccc(-c3cc4ccccc4s3)n2)cc1)N1CCC(N2CCCC2)CC1
- EC50 (Plasmodium falciparum [3]): 280 nM
- cell viability remaining (HepG2): 103%

- IC50 [2]: 19 nM
Structure (SMILES): O=C(c1ccc(Nc2ncc(Cl)c(-c3cc4ccccc4s3)n2)cc1)N1CCC(N2CCCC2)CC1
- EC50 (Plasmodium falciparum [3]): 991 nM
- cell viability remaining (HepG2): 61%

- residual activity (Plasmodium falciparum [4]): 92%
- residual activity [5]: 89%
Structure (SMILES): Clc1ccc(Nc2nccc(-c3cc4ccccc4s3)n2)cc1

- IC50 [2]: 398 nM
Structure (SMILES): O=C(c1ccc(Nc2nccc(-c3cc4ccccc4s3)n2)cc1)N1CCNCC1

- residual activity [5]: 100%
Structure (SMILES): Clc1ccccc1Nc1nccc(-c2cc3ccccc3s2)n1

- IC50 [2]: 339 nM
Structure (SMILES): CN1CCN(C(=O)c2ccc(Nc3nccc(-c4cc5ccccc5s4)n3)cc2)CC1

- IC50 [2]: 236 nM
Structure (SMILES): O=C(c1ccc(Nc2nccc(-c3cccs3)n2)cc1)N1CCC(N2CCCC2)CC1

- IC50 [2]: 319 nM
Structure (SMILES): CN(C)CCCNC(=O)c1ccc(Nc2nccc(-c3cc4ccccc4s3)n2)cc1

- IC50 [2]: 215 nM
Structure (SMILES): CS(=O)(=O)CCCNC(=O)c1ccc(Nc2nccc(-c3cc4ccccc4s3)n2)cc1

- IC50 [2]: 8 nM
Structure (SMILES): O=C(NCCCN1CCOCC1)c1ccc(Nc2ncc(Cl)c(-c3ccc(Cl)s3)n2)cc1
- EC50 (Plasmodium falciparum [3]): 1400 nM
- cell viability remaining (HepG2): 65%

- IC50 [2]: 28 nM
Structure (SMILES): Cc1ccc(-c2nc(Nc3ccc(C(=O)N4CCC(N5CCCC5)CC4)cc3)ncc2C)s1

- IC50 [2]: 294 nM
Structure (SMILES): COc1cnc(Nc2ccc(C(=O)N3CCC(N4CCCC4)CC3)cc2)nc1-c1cc2ccccc2s1

- IC50 [2]: 11 nM
Structure (SMILES): O=C(c1ccc(Nc2ncc(Cl)c(-c3ccc(Cl)s3)n2)cc1)N1CCC(N2CCCC2)CC1
- EC50 (Plasmodium falciparum [3]): 552 nM
- cell viability remaining (HepG2): 34%

- IC50 [2]: 340 nM
Structure (SMILES): CN1CCC(NC(=O)c2ccc(Nc3nccc(-c4cc5ccccc5s4)n3)cc2)CC1

- IC50 [2]: 292 nM
Structure (SMILES): O=C(c1ccc(Nc2nccc(-c3ccc(COCC(F)(F)F)s3)n2)cc1)N1CCC(N2CCCC2)CC1
- EC50 (Plasmodium falciparum [3]): 810 nM
- cell viability remaining (HepG2): 87%

- residual activity [5]: 100%
Structure (SMILES): c1ccc(Nc2nccc(-c3cc4ccccc4s3)n2)cc1

- IC50 [2]: 156 nM
Structure (SMILES): O=C(NCCCN1CCOCC1)c1ccc(Nc2nccc(-c3cc4ccccc4s3)n2)cc1

- IC50 [2]: 153 nM
Structure (SMILES): CN1CCN(CCCNC(=O)c2ccc(Nc3nccc(-c4cc5ccccc5s4)n3)cc2)CC1

- IC50 [2]: 14 nM
Structure (SMILES): Cc1cnc(Nc2ccc(C(=O)N3CCC(N4CCCC4)CC3)cc2)nc1-c1ccc(Cl)s1
- EC50 (Plasmodium falciparum [3]): 576 nM
- cell viability remaining (HepG2): 65%

- IC50 [2]: 57 nM
Structure (SMILES): O=C(c1ccc(Nc2ncc(Br)c(-c3cc4ccccc4s3)n2)cc1)N1CCC(N2CCCC2)CC1
- EC50 (Plasmodium falciparum [3]): 300 nM
- cell viability remaining (HepG2): 47%

- IC50 [2]: 407 nM
Structure (SMILES): O=C(NC1CC1)c1ccc(Nc2nccc(-c3cc4ccccc4s3)n2)cc1

- IC50 [2]: 768 nM
Structure (SMILES): O=C(c1ccc(Nc2nccc(-c3ccco3)n2)cc1)N1CCC(N2CCCC2)CC1

- IC50 [2]: 563 nM
Structure (SMILES): O=C(c1ccc(Nc2nccc(-c3ccc(CO)s3)n2)cc1)N1CCC(N2CCCC2)CC1

Structure (SMILES): Cc1cn2c(-c3ccnc(NCC4CC4)n3)c(-c3ccc(F)c(NS(C)(=O)=O)c3)nc2cc1CN(C)C
- IC50 [6]: 2.1 nM

- residual activity (Plasmodium falciparum [4]): 78%
- residual activity [5]: 71%
Structure (SMILES): COC(=O)c1ccc(Nc2nccc(-c3cc4ccccc4s3)n2)cc1

- IC50 [2]: 14 nM
Structure (SMILES): Cc1ccc(-c2nc(Nc3ccc(C(=O)N4CCC(N5CCCC5)CC4)cc3)ncc2Cl)s1

Structure (SMILES): CC(C)n1cnc2c(NCc3ccccc3)nc(NCCO)nc21
- IC50 (Plasmodium falciparum [7]): 130000 nM

- residual activity [5]: 100%
Structure (SMILES): COc1ccccc1Nc1nccc(-c2cc3ccccc3s2)n1

- IC50 [2]: 243 nM
Structure (SMILES): O=C(c1ccc(Nc2nccc(-c3cc4ccccc4s3)n2)cc1)N1CCC(N2CC[C@@H](O)C2)CC1

- IC50 [2]: 114 nM
Structure (SMILES): O=C(c1ccc(Nc2ncc(C3CC3)c(-c3cc4ccccc4s3)n2)cc1)N1CCC(N2CCCC2)CC1
- EC50 (Plasmodium falciparum [3]): 646 nM
- cell viability remaining (HepG2): 55%

- IC50 [2]: 173 nM
Structure (SMILES): c1ccc2sc(-c3ccnc(Nc4ccc(CN5CCC(N6CCCC6)CC5)cc4)n3)cc2c1
- EC50 (Plasmodium falciparum [3]): 60 nM
- cell viability remaining (HepG2): 97%

- IC50 [2]: 45 nM
Structure (SMILES): Cc1cnc(Nc2ccc(C(=O)N3CCC(N4CCCC4)CC3)cc2)nc1-c1cc2ccccc2s1
- EC50 (Plasmodium falciparum [3]): 760 nM
- cell viability remaining (HepG2): 66%

- IC50 [2]: 329 nM
Structure (SMILES): O=C(c1ccc(Nc2nccc(-c3ccccc3)n2)cc1)N1CCC(N2CCCC2)CC1

- IC50 [2]: 12 nM
Structure (SMILES): Cc1cnc(Nc2ccc(C(=O)NCCCN3CCOCC3)cc2)nc1-c1ccc(Cl)s1

- IC50 [2]: 181 nM
Structure (SMILES): CCCN(C)C1CCN(C(=O)c2ccc(Nc3nccc(-c4cc5ccccc5s4)n3)cc2)CC1

- residual activity [5]: 100%
Structure (SMILES): c1ccc(CNc2nccc(-c3cc4ccccc4s3)n2)cc1

- IC50 [2]: 130 nM
Structure (SMILES): O=C(c1ccc(Nc2nccc(-c3ccc(Cl)s3)n2)cc1)N1CCC(N2CCCC2)CC1

- IC50 [2]: 415 nM
Structure (SMILES): O=C(c1ccc(Nc2nccc(-c3ccc(-c4ccccc4)s3)n2)cc1)N1CCC(N2CCCC2)CC1

- IC50 [2]: 66 nM
Structure (SMILES): O=C(c1ccc(Nc2ncc(F)c(-c3cc4ccccc4s3)n2)cc1)N1CCC(N2CCCC2)CC1
- EC50 (Plasmodium falciparum [3]): 607 nM
- cell viability remaining (HepG2): 79%

- IC50 [2]: 216 nM
Structure (SMILES): CN(C)C1CCN(C(=O)c2ccc(Nc3nccc(-c4cc5ccccc5s4)n3)cc2)CC1

- IC50 [2]: 115 nM
Structure (SMILES): O=C(c1ccc(Nc2nccc(-c3cc4ccccc4s3)n2)cc1)N1CCC(N2CCCCC2)CC1

- residual activity [5]: 97%
Structure (SMILES): COc1cccc(Nc2nccc(-c3cc4ccccc4s3)n2)c1

- residual activity [5]: 89%
Structure (SMILES): Clc1cccc(Nc2nccc(-c3cc4ccccc4s3)n2)c1

- IC50 [2]: 317 nM
Structure (SMILES): O=C(c1ccc(Nc2nccc(-c3cc4ccccc4o3)n2)cc1)N1CCC(N2CCCC2)CC1

- IC50 [2]: 16 nM
Structure (SMILES): Cc1ccc(-c2nc(Nc3ccc(C(=O)NCCCN4CCOCC4)cc3)ncc2Cl)s1
- EC50 (Plasmodium falciparum [3]): 2600 nM
- cell viability remaining (HepG2): 54%

- IC50 [2]: 222 nM
Structure (SMILES): Cc1ccc(-c2ccnc(Nc3ccc(C(=O)N4CCC(N5CCCC5)CC4)cc3)n2)s1

- IC50 [2]: 382 nM
Structure (SMILES): O=C(c1ccc(Nc2nccc(-c3ccc(Cl)c(Cl)c3)n2)cc1)N1CCC(N2CCCC2)CC1

- IC50 [2]: 359 nM
Structure (SMILES): O=C(c1ccc(Nc2nccc(-c3ccc4ccccc4c3)n2)cc1)N1CCC(N2CCCC2)CC1
- EC50 (Plasmodium falciparum [3]): 541 nM
- cell viability remaining (HepG2): 82%

- IC50 [2]: 182 nM
Structure (SMILES): O=C(c1ccc(Nc2nccc(-c3nccs3)n2)cc1)N1CCC(N2CCCC2)CC1

- IC50 [2]: 77 nM
Structure (SMILES): N#Cc1cnc(Nc2ccc(C(=O)N3CCC(N4CCCC4)CC3)cc2)nc1-c1cc2ccccc2s1
- EC50 (Plasmodium falciparum [3]): 322 nM
- cell viability remaining (HepG2): 84%

- residual activity [5]: 33%
Structure (SMILES): O=C(O)c1ccc(Nc2nccc(-c3cc4ccccc4s3)n2)cc1

- residual activity (Plasmodium falciparum [4]): 88%
- residual activity [5]: 97%
Structure (SMILES): COc1ccc(Nc2nccc(-c3cc4ccccc4s3)n2)cc1

- IC50 [2]: 264 nM
Structure (SMILES): O=C(c1ccc(Nc2nccc(-c3cc4ccccc4s3)n2)cc1)N1CCC(N2CC[C@H](O)C2)CC1

- IC50 [2]: 645 nM
Structure (SMILES): Cn1cc(-c2ccnc(Nc3ccc(C(=O)N4CCC(N5CCCC5)CC4)cc3)n2)cn1
